Measured values as given in ChEMBL document CHEMBL3091274, “SAR-based optimization of 2-(1H-pyrazol-1-yl)-thiazole derivatives as highly potent EP1 receptor antagonists” (Bioorg Med Chem Lett, 2013).
pIC50, pKi: −log10 of the molar value. Values after ≈ are worked out from the molar mass of the structure shown.

Columns and labels:
[1] = molecular target: T1, Prostaglandin E2 receptor EP1 subtype (Homo sapiens, UniProt P34995); assay: Antagonist activity human EP1 receptor assessed as inhibition of PGE2-induced effect by reporter gene assay
T1 sequence (P34995 whole entry): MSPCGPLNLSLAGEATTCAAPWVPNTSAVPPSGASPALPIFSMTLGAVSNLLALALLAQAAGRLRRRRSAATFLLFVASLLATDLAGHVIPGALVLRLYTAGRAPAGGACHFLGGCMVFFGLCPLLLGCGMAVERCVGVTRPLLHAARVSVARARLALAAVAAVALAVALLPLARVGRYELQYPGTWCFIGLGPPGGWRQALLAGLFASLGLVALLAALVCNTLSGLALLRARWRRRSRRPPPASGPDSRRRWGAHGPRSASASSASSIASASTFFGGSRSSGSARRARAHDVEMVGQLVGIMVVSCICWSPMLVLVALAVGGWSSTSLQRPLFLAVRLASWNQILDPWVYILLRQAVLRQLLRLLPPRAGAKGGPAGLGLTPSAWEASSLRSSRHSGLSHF
Outline: (§1)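 Human EP1 receptor-expressing recombinant cells stimulated with PGE2; antagonism read out by reporter-gene assay or by intracellular Ca2+ release; IC50 in nM.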

[2] = molecular target: T2, Prostaglandin E2 receptor EP1 subtype (Homo sapiens) (UniProt P34995); assay: Antagonist activity human EP1 receptor assessed as inhibition of PGE2-induced effect at 1 uM by reporter gene assay relative to control
T2 sequence (whole entry): T1 sequence (P34995 whole entry)

[3] = Solubility of the compound at pH 6.8; format: physicochemical; conditions: buffer
Outline: (§2)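 Solubility measured in aqueous buffer at pH 1.2 and pH 6.8; reported in […].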

albumin = albumin (Homo sapiens, UniProt P02768); assay: Binding affinity to albumin in plasma (unknown origin); format: ADME; conditions: read-out: PPB (converted)
Chain of albumin (P02768 whole entry): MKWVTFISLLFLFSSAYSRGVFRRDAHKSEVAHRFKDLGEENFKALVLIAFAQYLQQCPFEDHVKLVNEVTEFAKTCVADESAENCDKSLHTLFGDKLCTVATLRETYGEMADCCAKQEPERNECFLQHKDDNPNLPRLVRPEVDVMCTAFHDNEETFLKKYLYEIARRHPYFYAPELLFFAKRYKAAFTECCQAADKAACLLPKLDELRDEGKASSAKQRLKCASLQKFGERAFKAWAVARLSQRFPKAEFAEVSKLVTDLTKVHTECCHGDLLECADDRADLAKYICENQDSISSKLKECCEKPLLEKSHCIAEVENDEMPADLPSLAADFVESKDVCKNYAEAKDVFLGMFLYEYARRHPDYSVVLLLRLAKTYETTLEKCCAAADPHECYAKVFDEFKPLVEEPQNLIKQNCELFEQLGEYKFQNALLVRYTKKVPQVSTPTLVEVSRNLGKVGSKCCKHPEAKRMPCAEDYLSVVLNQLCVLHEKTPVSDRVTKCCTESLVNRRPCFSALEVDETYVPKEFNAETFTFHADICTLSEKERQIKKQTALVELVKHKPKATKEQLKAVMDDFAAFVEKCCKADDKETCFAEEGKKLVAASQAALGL

[4] = Solubility of the compound in water; format: physicochemical
[5] = molecular target: T1, Prostaglandin E2 receptor EP1 subtype; assay: Antagonist activity human EP1 receptor assessed as inhibition of PGE2-induced intracellular Ca2+ release by cell-based assay; format: functional; outline: as §1
[6] = Intrinsic clearance in human liver microsomes; format: ADME; conditions: read-out: CLH
Outline: (§3)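 Rat or human hepatic microsomes; test compound at 0.5 µM; CLint calculated from elimination ratio between 0 and 20 min; expressed as ml/min/kg.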

[7] = Intrinsic clearance in rat liver microsomes; format: ADME; conditions: read-out: CLH; outline: as §3
[8] = Apparent permeability in MDCK cells; format: ADME, cell-based, Canis lupus familiaris; conditions: dog
Outline: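 Epithelial permeability across Madin–Darby canine kidney cell monolayer, with atenolol as reference.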

Salmonella typhimurium = assay: Genotoxicity in Salmonella typhimurium TA98 by Ames test; format: toxicity, organism-based; conditions: salmonella enterica subsp. enterica serovar typhimurium
Outline: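 Bacterial reverse mutation (Ames) test in amino acid-requiring Salmonella typhimurium TA98, detecting point mutations.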

Cytochrome P450 2C19 = Cytochrome P450 2C19 (Homo sapiens, UniProt P33261); assay: Inhibition of human CYP2C19; format: ADME
Chain of Cytochrome P450 2C19 (P33261 whole entry): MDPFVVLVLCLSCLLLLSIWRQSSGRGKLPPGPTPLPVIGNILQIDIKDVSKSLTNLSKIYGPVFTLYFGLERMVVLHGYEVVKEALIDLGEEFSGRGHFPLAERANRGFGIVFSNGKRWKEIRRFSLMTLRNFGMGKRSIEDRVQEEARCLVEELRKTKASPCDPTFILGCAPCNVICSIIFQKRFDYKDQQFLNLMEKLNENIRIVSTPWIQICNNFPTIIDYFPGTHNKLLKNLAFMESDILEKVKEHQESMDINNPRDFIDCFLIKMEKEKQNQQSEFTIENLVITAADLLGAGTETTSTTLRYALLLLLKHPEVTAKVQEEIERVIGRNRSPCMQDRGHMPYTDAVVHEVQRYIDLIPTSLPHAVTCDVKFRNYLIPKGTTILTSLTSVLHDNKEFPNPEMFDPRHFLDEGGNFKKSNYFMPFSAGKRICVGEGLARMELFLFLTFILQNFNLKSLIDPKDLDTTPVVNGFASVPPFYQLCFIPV

Cytochrome P450 3A4 = Cytochrome P450 3A4 (Homo sapiens, UniProt P08684); assay: Inhibition of human CYP3A4; format: ADME
Chain of Cytochrome P450 3A4 (P08684 whole entry): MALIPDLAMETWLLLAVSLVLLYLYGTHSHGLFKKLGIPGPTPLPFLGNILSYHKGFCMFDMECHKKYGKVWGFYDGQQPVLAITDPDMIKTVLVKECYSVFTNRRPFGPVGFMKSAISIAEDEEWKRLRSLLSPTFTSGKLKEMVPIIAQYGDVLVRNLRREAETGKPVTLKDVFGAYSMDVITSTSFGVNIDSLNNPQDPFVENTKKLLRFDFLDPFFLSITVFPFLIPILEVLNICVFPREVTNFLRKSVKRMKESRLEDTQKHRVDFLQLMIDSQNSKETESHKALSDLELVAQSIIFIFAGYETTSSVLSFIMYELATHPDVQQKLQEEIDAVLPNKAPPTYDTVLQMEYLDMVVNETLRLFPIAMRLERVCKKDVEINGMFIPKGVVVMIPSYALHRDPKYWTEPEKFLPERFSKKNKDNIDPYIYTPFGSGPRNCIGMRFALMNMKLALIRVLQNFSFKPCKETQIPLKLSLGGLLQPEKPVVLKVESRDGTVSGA

[9] = molecular target: Prostaglandin E2 receptor EP2 subtype (Homo sapiens, UniProt P43116); assay: Binding affinity to human EP2 receptor
Chain of Prostaglandin E2 receptor EP2 subtype (P43116 whole entry): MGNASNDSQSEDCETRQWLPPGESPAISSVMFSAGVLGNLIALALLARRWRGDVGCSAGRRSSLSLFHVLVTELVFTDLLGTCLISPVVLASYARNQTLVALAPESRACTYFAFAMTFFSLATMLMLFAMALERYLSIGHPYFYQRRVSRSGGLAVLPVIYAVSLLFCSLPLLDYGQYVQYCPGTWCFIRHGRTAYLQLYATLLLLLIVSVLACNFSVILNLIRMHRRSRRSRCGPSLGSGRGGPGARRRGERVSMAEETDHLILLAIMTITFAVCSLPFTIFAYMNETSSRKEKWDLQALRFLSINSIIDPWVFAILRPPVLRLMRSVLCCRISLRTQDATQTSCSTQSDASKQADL

Cytochrome P450 2D6 = Cytochrome P450 2D6 (Homo sapiens, UniProt P10635); assay: Inhibition of human CYP2D6; format: ADME
Chain of Cytochrome P450 2D6 (P10635 whole entry): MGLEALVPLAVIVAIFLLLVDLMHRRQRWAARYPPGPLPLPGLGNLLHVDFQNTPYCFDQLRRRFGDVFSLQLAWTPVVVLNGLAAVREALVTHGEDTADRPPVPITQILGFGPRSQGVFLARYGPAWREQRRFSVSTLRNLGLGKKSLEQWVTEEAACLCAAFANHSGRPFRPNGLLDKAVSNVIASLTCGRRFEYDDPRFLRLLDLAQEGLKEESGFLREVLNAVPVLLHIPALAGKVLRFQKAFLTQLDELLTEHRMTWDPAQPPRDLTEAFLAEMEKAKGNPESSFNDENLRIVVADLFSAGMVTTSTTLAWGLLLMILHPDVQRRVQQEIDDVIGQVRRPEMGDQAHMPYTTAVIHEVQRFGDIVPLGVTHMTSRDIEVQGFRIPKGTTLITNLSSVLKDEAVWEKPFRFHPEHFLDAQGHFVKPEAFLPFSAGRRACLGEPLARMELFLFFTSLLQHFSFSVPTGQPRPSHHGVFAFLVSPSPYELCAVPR

Cytochrome P450 1A2 = molecular target: T3, Cytochrome P450 1A2 (Homo sapiens, UniProt P05177); assay: Inhibition of human CYP1A2; format: ADME
T3 sequence (P05177 whole entry): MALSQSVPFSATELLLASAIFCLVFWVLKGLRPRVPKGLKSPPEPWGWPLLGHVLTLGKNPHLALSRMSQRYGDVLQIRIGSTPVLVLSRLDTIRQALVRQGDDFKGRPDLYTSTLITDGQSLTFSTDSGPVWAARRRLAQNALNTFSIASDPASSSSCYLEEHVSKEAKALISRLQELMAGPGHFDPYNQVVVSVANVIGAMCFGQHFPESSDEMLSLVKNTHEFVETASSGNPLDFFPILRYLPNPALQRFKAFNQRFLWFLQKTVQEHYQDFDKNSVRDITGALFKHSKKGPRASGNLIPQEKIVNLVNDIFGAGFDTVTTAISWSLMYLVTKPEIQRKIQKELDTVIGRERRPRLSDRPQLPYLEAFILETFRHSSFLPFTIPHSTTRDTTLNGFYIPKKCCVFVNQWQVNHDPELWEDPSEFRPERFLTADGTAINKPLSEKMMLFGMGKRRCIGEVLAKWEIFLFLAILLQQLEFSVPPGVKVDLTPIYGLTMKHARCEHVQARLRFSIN

Cytochrome P450 2C9 = Cytochrome P450 2C9 (Homo sapiens, UniProt P11712); assay: Inhibition of human CYP2C9; format: ADME
Chain of Cytochrome P450 2C9 (P11712 whole entry): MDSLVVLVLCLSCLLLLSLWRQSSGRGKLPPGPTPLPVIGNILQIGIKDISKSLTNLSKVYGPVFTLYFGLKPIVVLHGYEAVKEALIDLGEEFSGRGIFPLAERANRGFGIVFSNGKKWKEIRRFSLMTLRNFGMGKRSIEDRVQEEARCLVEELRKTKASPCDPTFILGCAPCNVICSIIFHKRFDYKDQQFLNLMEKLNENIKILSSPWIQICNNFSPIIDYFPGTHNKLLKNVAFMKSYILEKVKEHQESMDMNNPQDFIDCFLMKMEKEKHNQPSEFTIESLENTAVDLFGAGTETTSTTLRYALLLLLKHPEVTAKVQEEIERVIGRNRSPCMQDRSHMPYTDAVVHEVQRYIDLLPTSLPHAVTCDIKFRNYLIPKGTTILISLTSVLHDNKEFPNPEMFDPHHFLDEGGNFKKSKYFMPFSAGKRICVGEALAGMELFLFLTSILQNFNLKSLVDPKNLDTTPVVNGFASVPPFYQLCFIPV

[10] = Solubility of the compound at pH 1.2; format: physicochemical; conditions: buffer; outline: as §2
[11] = Cmax in rat at 10 mg/kg, po; format: ADME, organism-based; set-up: dose 10 mg/kg, route oral; conditions: in vivo
Outline: (§4)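 Rats (n = 3) given single oral dose, 10 mg/kg; plasma Cmax, AUC and bioavailability derived from pharmacokinetic profile.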

[12] = AUC (0 to infinity) in rat at 10 mg/kg, po; format: ADME, organism-based; set-up: time infinity, dose 10 mg/kg, route oral; conditions: plasma; outline: as §4
[13] = molecular target: T1, Prostaglandin E2 receptor EP1 subtype; assay: Binding affinity to human EP1 receptor
[14] = Oral bioavailability in rat at 10 mg/kg; format: ADME, organism-based; conditions: in vivo; outline: as §4
[15] = molecular target: T4, Prostaglandin E2 receptor EP3 subtype (Homo sapiens, UniProt P43115); assay: Binding affinity to human EP3 receptor
T4 sequence (P43115 whole entry): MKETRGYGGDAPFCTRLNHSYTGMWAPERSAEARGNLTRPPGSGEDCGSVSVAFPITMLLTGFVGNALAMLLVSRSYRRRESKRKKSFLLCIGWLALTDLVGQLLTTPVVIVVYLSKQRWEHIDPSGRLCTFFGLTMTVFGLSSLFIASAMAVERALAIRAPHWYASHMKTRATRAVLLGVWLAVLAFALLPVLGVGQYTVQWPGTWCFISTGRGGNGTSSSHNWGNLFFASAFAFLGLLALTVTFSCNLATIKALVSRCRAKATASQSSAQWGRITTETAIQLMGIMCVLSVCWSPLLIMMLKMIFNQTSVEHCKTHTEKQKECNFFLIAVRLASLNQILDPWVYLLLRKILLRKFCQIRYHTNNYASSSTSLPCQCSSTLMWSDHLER

[16] = molecular target: Prostaglandin E2 receptor EP4 subtype (Homo sapiens, UniProt P35408); assay: Binding affinity to human EP4 receptor
Chain of Prostaglandin E2 receptor EP4 subtype (P35408 whole entry): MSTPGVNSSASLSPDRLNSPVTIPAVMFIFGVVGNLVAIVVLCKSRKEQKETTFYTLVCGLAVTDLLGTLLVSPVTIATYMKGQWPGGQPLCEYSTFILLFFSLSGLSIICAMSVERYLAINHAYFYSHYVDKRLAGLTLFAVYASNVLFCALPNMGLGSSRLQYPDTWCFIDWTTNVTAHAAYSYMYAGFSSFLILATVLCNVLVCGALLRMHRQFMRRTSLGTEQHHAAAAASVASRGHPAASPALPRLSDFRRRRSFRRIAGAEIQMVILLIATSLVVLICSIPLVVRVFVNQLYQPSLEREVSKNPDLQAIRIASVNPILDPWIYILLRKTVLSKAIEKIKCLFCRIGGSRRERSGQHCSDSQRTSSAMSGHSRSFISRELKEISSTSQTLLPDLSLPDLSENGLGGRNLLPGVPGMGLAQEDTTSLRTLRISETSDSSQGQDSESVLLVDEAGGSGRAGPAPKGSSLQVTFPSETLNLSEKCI

Thromboxane A2 receptor = molecular target: T5, Thromboxane A2 receptor (Homo sapiens, UniProt P21731); assay: Inhibition of TP receptor (unknown origin)
T5 sequence (P21731 whole entry): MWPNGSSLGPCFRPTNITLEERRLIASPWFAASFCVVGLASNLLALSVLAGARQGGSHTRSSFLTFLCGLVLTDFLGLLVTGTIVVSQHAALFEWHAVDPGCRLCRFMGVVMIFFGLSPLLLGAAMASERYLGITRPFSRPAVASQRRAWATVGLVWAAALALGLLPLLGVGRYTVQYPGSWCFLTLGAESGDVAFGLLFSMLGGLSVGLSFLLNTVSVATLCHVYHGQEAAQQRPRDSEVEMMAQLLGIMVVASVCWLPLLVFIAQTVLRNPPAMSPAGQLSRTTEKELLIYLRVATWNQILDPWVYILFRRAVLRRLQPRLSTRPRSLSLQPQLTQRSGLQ

SMILES: O=C(O)c1csc(-n2nc(-c3ccccc3)c(I)c2-c2ccccc2)n1
- pIC50 [1]: 6.89

SMILES: O=C(O)c1csc(-n2nc(-c3ccccc3)c(O)c2-c2ccccc2)n1
- pIC50 [1]: 7.22

SMILES: Cc1c(-c2ccccc2)nn(-c2cncc(C(=O)O)c2)c1-c1ccccc1
- inhibition [2]: 26%

SMILES: O=C(O)c1csc(-n2nc(-c3ccccc3)c(Cl)c2-c2ccccc2)n1
- pIC50 [1]: 7.22

SMILES: Cc1c(-c2ccccc2)nn(-c2nc(C(=O)O)cs2)c1-c1ccc(N)cc1
- inhibition [2]: 10%

SMILES: O=C(O)c1csc(-n2nc3c(c2-c2ccccc2)CCc2ccccc2-3)n1
- solubility [3]: 10 µg/mL (≈ 26.8 µM)
- fraction unbound (albumin): 0.0012
- solubility [4]: 20 µg/mL (≈ 53.6 µM)
- pIC50 [1]: 8.70
- pIC50 [5]: 7.70
- CLint scaled [6]: 149 mL/min/kg
- CLint scaled [7]: 236 mL/min/kg

SMILES: Cc1c(-c2ccccc2)nn(-c2ccc(C(=O)O)s2)c1-c1ccccc1
- pIC50 [1]: 6.00

SMILES: Cc1c(-c2ccccc2)nn(-c2nc(C(=O)O)cs2)c1-c1ccsc1
- pIC50 [1]: 7.10

SMILES: Cc1sc(-n2nc(-c3ccccc3)c(C)c2-c2ccccc2)nc1C(=O)O
- pIC50 [1]: 6.48

SMILES: CCc1c(-c2ccccc2)nn(-c2nc(C(=O)O)cs2)c1-c1ccccc1
- inhibition [2]: -4%

SMILES: Cc1c(-c2ccccc2)nn(-c2ccc(C(=O)O)o2)c1-c1ccccc1
- inhibition [2]: 24%

SMILES: O=C(O)c1csc(-n2nc(-c3ccccc3)c(F)c2-c2ccccc2)n1
- pIC50 [1]: 7.52

SMILES: Cc1c(-c2ccccc2)nn(-c2nc(C(=O)O)cs2)c1-c1ccc(F)cc1
- pIC50 [1]: 7.00

SMILES: Cc1c(-c2ccccc2)nn(-c2nc(C(=O)O)cs2)c1-c1cccc(F)c1
- pIC50 [1]: 7.30

SMILES: O=C(O)c1csc(-n2nc(-c3ccccc3)c3c2-c2ccccc2CC3)n1
- pIC50 [1]: < 7.00

SMILES: O=C(O)c1csc(-n2nc(-c3ccccc3)c(Br)c2-c2ccccc2)n1
- pIC50 [1]: 7.70

SMILES: Cc1c(-c2ccccc2)nn(-c2nc(/C=C/C(=O)O)cs2)c1-c1ccccc1
- pIC50 [1]: 6.30

SMILES: O=C(O)c1csc(-n2nc(-c3ccccc3)c3oc4ccccc4c32)n1
- pIC50 [1]: 7.70

SMILES: Cc1c(-c2ccccc2)nn(-c2nc(C(=O)O)cs2)c1-c1ccccc1
- solubility [3]: 401 µg/mL (≈ 1110 µM)
- fraction unbound (albumin): 0.0029
- Papp [8]: 51.6 ×10⁻⁶ cm/s
- Activity (Salmonella typhimurium): Non-toxic
- solubility [4]: 129 µg/mL (≈ 357 µM)
- CLint scaled [6]: 35 mL/min/kg
- pIC50 (Cytochrome P450 2C19): 5.33
- pIC50 (Cytochrome P450 3A4): < 5.00
- CLint scaled [7]: 15 mL/min/kg
- pKi [9]: < 5.06
- pIC50 (Cytochrome P450 2D6): < 5.00
- pIC50 (Cytochrome P450 1A2): 5.10
- pIC50 (Cytochrome P450 2C9): < 5.00

SMILES: Cc1c(-c2ccccc2)nn(-c2nc(C(=O)O)cs2)c1-c1cncnc1
- inhibition [2]: 24%

SMILES: Cc1c(-c2ccccc2)nn(-c2cccc(C(=O)O)n2)c1-c1ccccc1
- inhibition [2]: 48%

SMILES: O=C(O)c1csc(-n2nc(-c3ccccc3)c(C(F)(F)F)c2-c2ccccc2)n1
- pIC50 [1]: 6.82

SMILES: Nc1c(-c2ccccc2)nn(-c2nc(C(=O)O)cs2)c1-c1ccccc1
- solubility [3]: 1010 µg/mL (≈ 2790 µM)
- fraction unbound (albumin): 0.01
- Papp [8]: 12.2 ×10⁻⁶ cm/s
- Activity (Salmonella typhimurium): Non-toxic
- solubility [10]: 867 µg/mL (≈ 2390 µM)
- solubility [4]: 865 µg/mL (≈ 2390 µM)
- pIC50 [1]: 7.70
- pIC50 [5]: 7.22
- CLint scaled [6]: 19 mL/min/kg
- pIC50 (Cytochrome P450 2C19): 5.21
- Cmax [11]: 6.33 µM
- AUC(0-inf) [12]: 17.4 µM·h
- pIC50 (Cytochrome P450 3A4): < 5.00
- CLint scaled [7]: 29 mL/min/kg
- pKi [9]: < 5.06
- pIC50 (Cytochrome P450 2D6): < 5.00
- pKi [13]: 8.10
- bioavailability [14]: 26%
- pIC50 (Cytochrome P450 1A2): 5.15
- pKi [15]: < 5.30
- pKi [16]: < 5.57
- pIC50 (Thromboxane A2 receptor): 6.70
- pIC50 (Cytochrome P450 2C9): 5.25

SMILES: Cc1c(-c2ccccc2)nn(-c2nc(C(=O)O)cs2)c1-c1cnn(C)c1
- inhibition [2]: 8%

SMILES: Cc1c(-c2ccccc2)nn(-c2nc(C(=O)O)cs2)c1-c1cccs1
- pIC50 [1]: 6.92

SMILES: Cc1c(-c2ccccc2)nn(-c2nc(C(=O)O)cs2)c1-c1cccnc1
- inhibition [2]: 34%

SMILES: O=C(O)c1csc(-n2nc(-c3ccccc3)c3c2-c2ccccc2C3)n1
- solubility [3]: 57 µg/mL (≈ 159 µM)
- fraction unbound (albumin): 0.0032
- solubility [4]: 4 µg/mL (≈ 11.1 µM)
- pIC50 [1]: 9.05
- pIC50 [5]: 7.40
- CLint scaled [6]: 425 mL/min/kg
- CLint scaled [7]: 927 mL/min/kg

SMILES: Cc1c(-c2ccccc2)nn(-c2nc(C(=O)O)co2)c1-c1ccccc1
- inhibition [2]: 33%

SMILES: COc1c(-c2ccccc2)nn(-c2nc(C(=O)O)cs2)c1-c1ccccc1
- inhibition [2]: 18%
